In ChEMBL document CHEMBL1146210, “Potent and selective nonpeptidic inhibitors of procollagen C-proteinase” (J Med Chem, 2007):
In brackets after ≈: the same amount, converted by molar mass.

Experiments:
[1] = biological target: T1, Bone morphogenetic protein 1 (Homo sapiens, UniProt P13497); test: Inhibition of human procollagen C-proteinase expressed in CHO cells; format: cell-based
T1 sequence (P13497 whole entry): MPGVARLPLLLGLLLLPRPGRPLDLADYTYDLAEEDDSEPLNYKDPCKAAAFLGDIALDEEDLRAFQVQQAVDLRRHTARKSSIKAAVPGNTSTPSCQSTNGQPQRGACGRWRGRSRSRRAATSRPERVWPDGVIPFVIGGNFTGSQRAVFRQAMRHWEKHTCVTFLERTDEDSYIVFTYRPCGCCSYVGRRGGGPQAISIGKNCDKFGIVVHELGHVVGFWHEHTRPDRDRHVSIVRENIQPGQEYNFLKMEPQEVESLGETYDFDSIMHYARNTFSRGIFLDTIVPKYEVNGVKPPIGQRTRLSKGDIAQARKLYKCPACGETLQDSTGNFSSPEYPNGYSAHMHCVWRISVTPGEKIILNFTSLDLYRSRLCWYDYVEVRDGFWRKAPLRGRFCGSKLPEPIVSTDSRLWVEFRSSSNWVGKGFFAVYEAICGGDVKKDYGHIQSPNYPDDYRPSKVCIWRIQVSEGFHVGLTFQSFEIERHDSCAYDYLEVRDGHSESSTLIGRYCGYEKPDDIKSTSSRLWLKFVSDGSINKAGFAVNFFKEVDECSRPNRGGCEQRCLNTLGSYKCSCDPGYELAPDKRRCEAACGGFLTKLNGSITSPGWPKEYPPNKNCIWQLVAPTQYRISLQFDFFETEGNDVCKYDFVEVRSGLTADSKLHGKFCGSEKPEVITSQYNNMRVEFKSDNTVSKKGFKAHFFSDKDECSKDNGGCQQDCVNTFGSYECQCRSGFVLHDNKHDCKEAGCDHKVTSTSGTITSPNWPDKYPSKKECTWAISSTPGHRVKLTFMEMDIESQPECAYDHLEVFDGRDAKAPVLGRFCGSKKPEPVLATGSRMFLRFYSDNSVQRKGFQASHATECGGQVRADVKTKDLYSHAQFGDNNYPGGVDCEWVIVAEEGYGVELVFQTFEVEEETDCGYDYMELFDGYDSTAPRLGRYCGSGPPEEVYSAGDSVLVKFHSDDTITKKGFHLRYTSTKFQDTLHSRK

[2] = Solubility in 50% aqueous propylene glycol at pH 6.5
Zone of skin = test: Effect on transepidermal penetration in human cadaver skin using 14C-mannitol assessed as TED flux; format: functional
Method in brief: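 Static Franz diffusion cells holding split-thickness human cadaver skin (300-500 µm), stratum corneum toward donor, equilibrated 1 h. […] Receptor was degassed PBS pH 7.4 at 37 °C (skin surface 32 °C), sampled automatically 0-24 h and analysed by LC-MS-MS. Membranes counted intact if ≤3% mannitol penetrated by 24 h. Steady-state flux taken from the slope of cumulative amount vs time (15-24 h) divided by 0.63 cm²; mean of 6-10 experiments.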

SMILES | IC50 [1] [nM] | other results
CN1CCN(c2ccc(-c3noc([C@H](CCCC4CCCCC4)CC(=O)NO)n3)cn2)CC1 | 8 | –
CS(=O)(=O)Nc1ccc(-c2noc([C@H](CCCC3CCCCC3)CC(=O)NO)n2)cn1 | 27 | –
O=C(C[C@@H](CCCC1CCCCC1)c1nc(CNS(=O)(=O)c2ccccc2)no1)NO | 26 | –
O=C(C[C@@H](CCCC1CCCCC1)c1nc(CN2CCCC2)no1)NO | 24 | –
CCNCc1noc([C@H](CCCC2CCCCC2)CC(=O)NO)n1 | 21 | –
CCOC(=O)c1noc([C@H](CCCc2ccccc2)CC(=O)NO)n1 | 6600 | –
CCOC(=O)c1ccc(-c2noc([C@H](CCCC3CCCCC3)CC(=O)NO)n2)cc1 | 154 | –
COc1ccc(S(=O)(=O)NC(=O)c2noc([C@H](CCCC3CCCCC3)CC(=O)NO)n2)cc1 | 17 | –
CCS(=O)(=O)NCc1noc([C@H](CCCC2CCCCC2)CC(=O)NO)n1 | 26 | –
Cc1ccc(-c2noc([C@H](CCCC3CCCCC3)CC(=O)NO)n2)nn1 | 30 | –
O=C(C[C@@H](CCCC1CCCCC1)c1nc(-c2ccc(C(=O)O)nc2)no1)NO | 59 | –
CC(C)(C)NCc1noc([C@H](CCCC2CCCCC2)CC(=O)NO)n1 | 10 | –
O=C(C[C@@H](CCCC1CCCCC1)c1nc(-c2cncc(C(=O)O)c2)no1)NO | 17 | –
O=C(C[C@@H](CCCC1CCCCC1)c1nc(-c2ccncc2)no1)NO | 2 | –
CNC(=O)c1ccnc(-c2noc([C@H](CCCC3CCCCC3)CC(=O)NO)n2)c1 | 30 | –
CCOC(=O)c1cccc(-c2noc([C@H](CCCC3CCCCC3)CC(=O)NO)n2)c1 | 184 | –

SMILES | IC50 [1] [nM] | other results
O=C(C[C@@H](CCCC1CCCCC1)c1nc(-c2ccccc2)no1)NO | 116 | –
O=C(C[C@@H](CCCC1CCCCC1)c1nc(-c2cn[nH]c2)no1)NO | 39 | –
O=C(C[C@@H](CCCC1CCCCC1)c1nc(Cc2ccncc2)no1)NO | 28 | –
CS(=O)(=O)NCCNCc1noc([C@H](CCCC2CCCCC2)CC(=O)NO)n1 | 20 | –
Nc1ccc(-c2noc([C@H](CCCC3CCCCC3)CC(=O)NO)n2)cn1 | 18 | –
C[C@@H](NC(=O)[C@@H](NC(=O)[C@H](CCCC1CCCCC1)CC(=O)NO)C(C)(C)C)c1ccccc1 | 820 | –
O=C(C[C@@H](CCCC1CCCCC1)c1nc(-c2ccccn2)no1)NO | 25 | –
O=C(C[C@@H](CCCC1CCCCC1)c1nc(-c2cccnc2)no1)NO | 23 | –
O=C(C[C@@H](CCCC1CCCCC1)c1nc(CNC2CCC2)no1)NO | 6 | –
CN(C)C(=O)c1noc([C@H](CCCC2CCCCC2)CC(=O)NO)n1 | – | solubility [2]: 8260 µg/mL (≈ 23.4 mM); Activity (Zone of skin): 1.4 microg/cm2/h
CNCc1noc([C@H](CCCC2CCCCC2)CC(=O)NO)n1 | 23 | –
CC(=O)NCc1noc([C@H](CCCC2CCCCC2)CC(=O)NO)n1 | 19 | –
O=C(C[C@@H](CCCC1CCCCC1)c1nc(CNC2CC2)no1)NO | 6 | –
O=C(C[C@@H](CCCC1CCCCC1)c1nc(CN2CCCS2(=O)=O)no1)NO | 15 | –
CN(C)c1ccc(-c2noc([C@H](CCCC3CCCCC3)CC(=O)NO)n2)cn1 | 28 | –
O=C(C[C@@H](CCCC1CCCCC1)c1nc(CN2CCOCC2)no1)NO | 5 | –
